Source: ChEMBL document CHEMBL3352038, “Discovery of cytotoxic dolastatin 10 analogues with N-terminal modifications” (J Med Chem, 2014)
Non-standard residues stand in square brackets, D forms with d. Residues, ends and D or L forms follow the SMILES beside them. *: point of attachment. Dolaproine = CO[C@@H]([C@@H]1CCCN1)[C@@H](C)C(=O)O; Dil = CC[C@H](C)[C@H](NC)[C@@H](CC(=O)O)OC; Doe = c1ccc(C[C@H](N*)c2nccs2)cc1; NMeV = CN[C@H](C(=O)O)C(C)C; Ac5c = NC1(C(=O)O)CCCC1; Ac3c = NC1(C(=O)O)CC1

How the values were obtained:
BT-474 = test: Cytotoxicity against human BT474 cells assessed as cell viability incubated fore 4 days by MTS assay; format: functional; conditions: BT-474, 96 h
Outline: (§1)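 Cells seeded at low density in 96-well plates, dosed next day with 3-fold serial dilutions at 10 concentrations in duplicate. Incubated 4 days at 37C/5% CO2. Viability read by MTS reagent (1.5 h), absorbance at 490 nm. Four-parameter logistic fit. Reported as arithmetic mean GI50 (nM) with standard deviation over n individual runs, each run a duplicate readout.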

NCI-N87 = test: Cytotoxicity against human NCI-N87 cells assessed as cell viability incubated fore 4 days by MTS assay; format: functional; conditions: NCI-N87, 96 h; outline: as §1
MDA-MB-361 = test: Cytotoxicity against human MDA-MB-361 cells assessed as cell viability incubated fore 4 days by MTS assay; format: functional; conditions: MDA-MB-361, 96 h; outline: as §1
[1] = Apparent intrinsic clearance in human liver microsomes at 1 uM; format: ADME; conditions: read-out: CLH(app)
Outline: (§2)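 Apparent intrinsic clearance measured at 1 μM substrate in human liver microsomes (μl/min/mg) and in human hepatocytes (μl/min/million cells).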

Hepatocyte = test: Apparent intrinsic clearance in human liver hepatocytes at 1 uM; format: ADME, cell-based; outline: as §2

SMILES	GI50 (BT-474) [nM]	GI50 (NCI-N87) [nM]	GI50 (MDA-MB-361) [nM]	microsomal CLint at 1 µM [1] [µL/min/mg]	CLH(app) (Hepatocyte) [µL/min/mg]
CC[C@H](C)[C@@H]([C@@H](CC(=O)N1CCC[C@H]1[C@H](OC)[C@@H](C)C(=O)N[C@@H](Cc1ccccc1)c1nccs1)OC)N(C)C(=O)[C@@H](NC(=O)C1(N)CCCC1)C(C)C (H-[Ac5c]V[Dil][Dolaproine]-Doe)	0.28	0.33	0.35		
CC[C@H](C)[C@@H]([C@@H](CC(=O)N1CCC[C@H]1[C@H](OC)[C@@H](C)C(=O)N[C@@H](Cc1ccccc1)c1nccs1)OC)N(C)C(=O)[C@@H](NC(=O)[C@@]1(C)CCCCN1)C(C)C	0.35	0.52	0.4		
CC[C@H](C)[C@@H]([C@@H](CC(=O)N1CCC[C@H]1[C@H](OC)[C@@H](C)C(=O)N[C@@H](Cc1ccccc1)c1nccs1)OC)N(C)C(=O)[C@@H](NC(=O)[C@@]1(F)CCNC1)C(C)C	0.29	1.1	0.6		
CC[C@H](C)[C@@H]([C@@H](CC(=O)N1CCC[C@H]1[C@H](OC)[C@@H](C)C(=O)N[C@@H](Cc1ccccc1)c1nccs1)OC)N(C)C(=O)[C@@H](NC(=O)[C@]1(C)CCCN1)C(C)C	0.14	0.15	0.2		
CC[C@H](C)[C@@H]([C@@H](CC(=O)N1CCC[C@H]1[C@H](OC)[C@@H](C)C(=O)N[C@@H](Cc1ccccc1)c1nccs1)OC)N(C)C(=O)[C@@H](NC(=O)[C@@H](NC)C(C)C)C(C)C (H-[NMeV]V[Dil][Dolaproine]-Doe)	0.12	0.3	0.09	48	11
CC[C@H](C)[C@@H]([C@@H](CC(=O)N1CCC[C@H]1[C@H](OC)[C@@H](C)C(=O)N[C@@H](Cc1ccccc1)c1nccs1)OC)N(C)C(=O)[C@@H](NC(=O)C1(N)CC1)C(C)C (H-[Ac3c]V[Dil][Dolaproine]-Doe)	2.9	6.4	5.6		
CC[C@H](C)[C@@H]([C@@H](CC(=O)N1CCC[C@H]1[C@H](OC)[C@@H](C)C(=O)N[C@@H](Cc1ccccc1)c1nccs1)OC)N(C)C(=O)[C@@H](NC(=O)C(C)(C)CN)C(C)C	0.25	1.4	0.81		
CC[C@H](C)[C@@H]([C@@H](CC(=O)N1CCC[C@H]1[C@H](OC)[C@@H](C)C(=O)N[C@@H](Cc1ccccc1)c1nccs1)OC)N(C)C(=O)[C@@H](NC(=O)[C@]1(C)CCCCN1)C(C)C	0.16	0.25	0.2		
CC[C@H](C)[C@@H]([C@@H](CC(=O)N1CCC[C@H]1[C@H](OC)[C@@H](C)C(=O)N[C@@H](Cc1ccccc1)c1nccs1)OC)N(C)C(=O)[C@@H](NC(=O)[C@@H](N)C(C)C)C(C)C (H-VV[Dil][Dolaproine]-Doe)	5.3	10	9		
